From PubChem
FN deposit inh: fibronectin deposition inhibition; AH1F fibroblasts, Alexa488-fibronectin deposition fluorescence, overnight; inhibition, % at 12.6 µM; 350,000 compounds, 0.086% hits; AID 743247;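 active = mean inhibition across replicates of 30% or more, regardless of how many single replicates reach that level; inconclusive = mean under 30% yet at least half of replicates reach 30%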;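 note: positive control wells lacked labelled fibronectin entirely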
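material = AH1F fibroblast monolayer depositing Alexa488-labelled fibronectin into matrix | amount = 10000 AH1F cells/well | buffer or medium = DMEM plus 2% serum, read in PBS | incubation = 1 h cell adhesion before compound, then overnight fibronectin incubation | detection = fluorescence at 485 nm excitation, 525 nm emission | evaluation = percent inhibition as loss of matrix-bound fibronectin fluorescence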
ARNT-TACC3 inh: disruptors of human ARNT/TACC3 interaction. 390,000 compounds, 0.66% hits. AlphaScreen His-ARNT PAS-B/GST-TACC3 binding, luminescence; TACC3 fragment carries E629A point mutation. AID 623870. inhibition, % at 9.99 µM;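 active = mean inhibition of replicates at least 50% and at least half of replicates each reaching 50%; inconclusive = half or more replicates reach 50% but mean below 50%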;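 note: 0% = complete ARNT plus TACC3 wells and 100% = ARNT alone without TACC3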
SIRT5 block: sirtuin-5 (human) deacylase inhibition. Purified SirT5, succinyl-peptide AMC, trypsin-coupled fluorescence. inhibition, % at 15 µM. 330,000 compounds, 1.1% hits; in the data active = inhibition above about 15%; inconclusive = no clear call, values can overlap the other calls
Target sequence (Q9NXA8 whole entry, looked up): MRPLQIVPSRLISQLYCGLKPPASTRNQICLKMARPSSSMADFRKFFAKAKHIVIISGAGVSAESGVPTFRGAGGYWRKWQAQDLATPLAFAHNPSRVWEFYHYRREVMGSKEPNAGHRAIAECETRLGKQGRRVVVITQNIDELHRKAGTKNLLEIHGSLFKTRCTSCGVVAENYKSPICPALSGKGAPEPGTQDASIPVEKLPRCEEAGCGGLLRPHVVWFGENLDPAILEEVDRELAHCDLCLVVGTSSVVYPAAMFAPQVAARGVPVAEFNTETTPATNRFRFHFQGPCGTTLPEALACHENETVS
FGF22 binding: FGF22 (human) thermal shift binding. Q9HCT0. recombinant FGF22 thermal shift, SYPRO orange fluorescence; percent of sucrose octasulfate shift, DMSO zero. activity (Tm shift, normalised), % at 9.99 µM. 340,000 compounds, 1.5% hits. AID 651658;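 active = mean Tm shift, scaled 0 neutral to 100 positive control, at about 1.3% or above, every replicate too, limit read from the data; inconclusive = no clear call, values can overlap the other calls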
Target sequence (Q9HCT0 whole entry, looked up): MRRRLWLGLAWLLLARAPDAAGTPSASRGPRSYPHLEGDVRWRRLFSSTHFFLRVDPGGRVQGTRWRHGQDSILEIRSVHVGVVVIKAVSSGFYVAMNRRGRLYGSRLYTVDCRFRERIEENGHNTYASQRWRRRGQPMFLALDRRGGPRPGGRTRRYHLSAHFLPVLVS
DENV2 CPE rescue: protects cells from dengue virus 2 cytopathic effect; DENV2-infected cells, cytopathic effect rescue, plate reader; CPE inhibition, % at 9.99 µM; 350,000 compounds, 1.7% hits; in the data active = CPE inhibition above about 20%, passing the limit was not always enough; inconclusive = no clear call, values can overlap the other calls; tested in BHK-21 cells;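 note: 0% = median of neutral control wells and 100% = median of positive control wells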
Xi reactivation: X-chromosome reactivation activator | XiGFP mouse fibroblasts, % GFP-positive cells imaging, 3 d; cells co-treated with 5-aza-dC sensitizer; scaled so ellipticine positive control = 100% | activation, % at 7.58 µM | 360,000 compounds, 0.055% hits;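 active = mean normalized replicate activation at least 10% and every replicate at or above 10%; inconclusive = only one of the two criteria met; inactive = mean below 10% and not all replicates reach 10%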;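 note: 0% = median of on-plate neutral control wells and 100% = ellipticine 6 µM median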
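Assay system: SV40-immortalized XiGFP fibroblast cells, line 68-5-11; buffer or medium: DMEM plus 5-aza-dC sensitizer; compound: one concentration, pinned; timing: compounds 3 days, fix/stain 15 min at room temperature; benchmarks: positive control ellipticine, 6 µM final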
* marks the source's active call; other numbers are inactive results. This is a sample that favours compounds with a hit; in the whole collection about 3.8% have one here.

Results for Cc1ccc(Cc2c(-c3ccc(F)cc3)nc3ccc(Cl)cn23)cc1 ?
FN deposit inh: 10; SIRT5 block: -5; FGF22 binding: 0; DENV2 CPE rescue: 7; Xi reactivation: 0

How did C[C@@H]1CN([C@H](C)CO)C(=O)c2cc(-c3ccncc3)cnc2O[C@@H]1CN(C)C(=O)C1CCCCC1 do in these assays?
FN deposit inh: -3; SIRT5 block: -4; FGF22 binding: 0; DENV2 CPE rescue: -5; Xi reactivation: -1

Results for O=C(C1CCCCC1)N1CC2(C1)[C@H](c1ccccc1)[C@H](CO)N2C(=O)c1cccnc1 ?
FN deposit inh: -6; SIRT5 block: -1; FGF22 binding: 1; DENV2 CPE rescue: 28*; Xi reactivation: 0

How did CCN(CC)c1ccc(N=Nc2ncn[nH]2)cc1 do in these assays?
FN deposit inh: 9; ARNT-TACC3 inh: 70*; FGF22 binding: 0; DENV2 CPE rescue: 1; Xi reactivation: 0

Results for CC(C)C#Cc1ccc([C@@H]2[C@@H](CO)N3CCCCN(CC4CC4)C[C@H]23)cc1 ?
ARNT-TACC3 inh: 13; SIRT5 block: 3; FGF22 binding: 0; DENV2 CPE rescue: -8; Xi reactivation: 0

What do the screens show for `CC(C)N(C(=O)Cn1cc(SCC(=O)NCc2ccco2)c2ccccc21)C(C)C`?
FN deposit inh: 6; ARNT-TACC3 inh: -1; SIRT5 block: 1; FGF22 binding: 1.7*; DENV2 CPE rescue: -11; Xi reactivation: 0

What do the screens show for `CC(=O)c1ccc(N2CCN(C(=S)Nc3ccc(Oc4ccccc4)cc3)CC2)cc1`?
FN deposit inh: -7; ARNT-TACC3 inh: -5; SIRT5 block: -3; FGF22 binding: 16*; DENV2 CPE rescue: 0; Xi reactivation: 1

How did O=C1c2ccc([N+](=O)[O-])cc2C(=O)N1Cc1cccnc1 do in these assays?
FN deposit inh: -1; ARNT-TACC3 inh: -4; SIRT5 block: 1; FGF22 binding: 0; DENV2 CPE rescue: 90*; Xi reactivation: 0

What do the screens show for `C[C@H](O)C#Cc1ccc2c(c1)O[C@@H](CN(C)Cc1ccccn1)[C@@H](C)CN([C@@H](C)CO)S2(=O)=O`?
ARNT-TACC3 inh: -11; SIRT5 block: -2; FGF22 binding: 0; DENV2 CPE rescue: -6; Xi reactivation: -1

How did CN(C)CCCNC(=O)C[C@H]1CC[C@H]2[C@@H](COC[C@H](O)CN2S(=O)(=O)c2ccc(F)cc2)O1 do in these assays?
FN deposit inh: -4; ARNT-TACC3 inh: -2; SIRT5 block: 22*; FGF22 binding: 0; DENV2 CPE rescue: -4; Xi reactivation: 0

Results for CC(C)CN1CCN(Cc2cccn2-c2cccnc2)CC1CCO (centres undefined) ?
FN deposit inh: 10; ARNT-TACC3 inh: -4; SIRT5 block: 1; FGF22 binding: 43*; DENV2 CPE rescue: -4; Xi reactivation: 0

What do the screens show for `Cc1cccc(-c2ccc([C@H]3[C@H](CO)N4CCCCN(Cc5cncnc5)C[C@@H]34)cc2)c1`?
ARNT-TACC3 inh: 3; SIRT5 block: -6; FGF22 binding: 0; DENV2 CPE rescue: 8; Xi reactivation: 0

What do the screens show for `O=C(C[C@H]1CC[C@H](NC(=O)c2ccncc2)[C@H](CO)O1)Nc1ccc(-c2ccccc2)cc1`?
SIRT5 block: -1; DENV2 CPE rescue: 6; Xi reactivation: 0

How did C=CCN1C(=O)/C(=C\C=C2\N(C)c3ccccc3C2(C)C)SC1=S do in these assays?
FN deposit inh: 8; SIRT5 block: -1; FGF22 binding: 44*; DENV2 CPE rescue: -6; Xi reactivation: 0

What do the screens show for `Cc1cc(C)nc(N/N=C/C2=C(O)CC(c3ccccc3)CC2=O)n1` (centres undefined)?
FN deposit inh: 12; SIRT5 block: -2; FGF22 binding: 0; DENV2 CPE rescue: 32*; Xi reactivation: 0

Results for C/C=C/c1ccccc1[C@H]1[C@@H](C#N)N(C(=O)NC2CCCCC2)[C@H]1CO ?
FN deposit inh: -3; SIRT5 block: 1; FGF22 binding: 0; DENV2 CPE rescue: -4; Xi reactivation: 0

What do the screens show for `CSCC[C@H](NC(=O)OC(C)(C)C)C(=O)N1CCC(C(=O)N[C@@H](C)C(=O)NCc2ccc(F)cc2)CC1`?
SIRT5 block: 7; FGF22 binding: 0; DENV2 CPE rescue: 36*

What do the screens show for `Cc1ccc(S(=O)(=O)N(C)C[C@H]2OCCCC[C@H](C)Oc3ccc(NS(=O)(=O)c4c(C)noc4C)cc3C(=O)N([C@@H](C)CO)C[C@H]2C)cc1`?
FN deposit inh: -8; ARNT-TACC3 inh: -9; SIRT5 block: 9; FGF22 binding: 0; DENV2 CPE rescue: 49*; Xi reactivation: 0

Results for CCOC=C1C(=O)N(C(C)=O)c2cc(OC)c(OC)cc21 ?
FN deposit inh: 4; ARNT-TACC3 inh: -6; FGF22 binding: 43*; DENV2 CPE rescue: 5; Xi reactivation: 0

Results for Cc1sc2cc3c(c(C(=O)c4ccccc4)[n+]2c1C)-c1cccc2cccc-3c12 ?
FN deposit inh: -2; SIRT5 block: 1; FGF22 binding: 0; DENV2 CPE rescue: 36*; Xi reactivation: 0

What do the screens show for `CCOC(=O)/C(C#N)=N/Nc1c(C)n(C)n(-c2ccccc2)c1=O`?
FN deposit inh: 13; SIRT5 block: 0; FGF22 binding: 0; DENV2 CPE rescue: 10; Xi reactivation: 0
